Screens: PubChem BioAssay, Johns Hopkins Ion Channel Center
KCNQ1 inh: inhibitors of human KCNQ1 potassium channel. P51787. CHO-K1 KCNQ1, FluxOR thallium flux fluorescence; active compounds read high. B-score at 10 µM. 310,000 compounds, 1.3% hits. AID 2642;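 active = compounds whose thallium flux B-score, printed positive for inhibition, exceeds three library SD while starting fluorescence stays within three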;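 note: channel opened by potassium depolarization with thallium stimulus after 20 min compound exposure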
Target sequence (P51787 whole entry, looked up): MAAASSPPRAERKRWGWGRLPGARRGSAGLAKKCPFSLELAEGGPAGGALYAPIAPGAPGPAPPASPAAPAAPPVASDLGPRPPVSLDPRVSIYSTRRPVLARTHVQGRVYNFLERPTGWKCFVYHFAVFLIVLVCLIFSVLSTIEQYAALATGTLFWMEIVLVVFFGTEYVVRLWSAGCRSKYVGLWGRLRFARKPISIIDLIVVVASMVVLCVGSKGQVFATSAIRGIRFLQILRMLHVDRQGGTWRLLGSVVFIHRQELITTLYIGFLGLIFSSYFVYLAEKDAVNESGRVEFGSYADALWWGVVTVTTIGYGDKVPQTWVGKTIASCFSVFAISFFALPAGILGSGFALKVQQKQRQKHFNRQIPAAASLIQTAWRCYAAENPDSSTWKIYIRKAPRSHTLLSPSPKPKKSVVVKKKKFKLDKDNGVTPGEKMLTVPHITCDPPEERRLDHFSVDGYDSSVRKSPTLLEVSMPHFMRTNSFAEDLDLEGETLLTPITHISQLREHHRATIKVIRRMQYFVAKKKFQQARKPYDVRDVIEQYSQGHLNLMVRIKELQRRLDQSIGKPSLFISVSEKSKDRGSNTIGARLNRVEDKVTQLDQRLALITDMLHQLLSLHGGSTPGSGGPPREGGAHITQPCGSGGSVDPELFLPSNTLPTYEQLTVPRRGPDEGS
hERG protect: hERG (human) protection from proarrhythmic block; AID 1511; CHO-hERG, FluxOR thallium flux, dofetilide IC70 present; 310,000 compounds, 0.51% hits; activation (rescue from dofetilide block), less the hit threshold, % at 10 µM; Q12809;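 active = activation above the mean of controls blocked by dofetilide plus 5 SD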;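 note: thallium influx through hERG after potassium depolarization seen as dye fluorescence rise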
KCNK3 inh: human KCNK3 channel inhibition, primary screen; AID 602410; 340,000 compounds, 0.84% hits; CHO-KCNK3 thallium flux, FluxOR fluorescence; active compounds read low; O14649; B-score at 10 µM;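 active = B-score under library mean minus 4 SD, starting fluorescence ratio at most library mean plus 5 SD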;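 note: more negative B-score means stronger inhibition of thallium flux through KCNK3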
KCNQ1 act: potentiates or activates the human KCNQ1 potassium channel; AID 2648; B-score at 10 µM; CHO-K1 KCNQ1, thallium flux FluxOR fluorescence; active compounds read high; 310,000 compounds, 0.35% hits;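 active = fluorescence ratio B-score, a plate-corrected score, at least three library SD, with initial intensity B-score within 5 SD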
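Assay system: CHO-K1 cells stably expressing KCNQ1; Medium: assay buffer with matched DMSO; Also added: K+/Tl+ depolarizing stimulus; Dosing: single dose; Timing: dye 90 min, compound 20 min, room temperature; Measured by: kinetic FluxOR thallium fluorescence, 10-s 1-Hz baseline, 110-s post-stimulus read; Read-out: peak-minus-minimum fluorescence over initial fluorescence, negative-control normalized, B-scored.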
KCNK9 block: blocks the human KCNK9 two-pore domain potassium channel; HEK293 KCNK9, FluxOR thallium flux fluorescence; active compounds read low; Q9NPC2; B-score at 10 µM; 310,000 compounds, 1.2% hits;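 active = ratio B-score over 3 SD below the library mean, with starting fluorescence within 5 SD of its mean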;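 note: negative B-score means less thallium flux so channel inhibition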
KCNK9 block conf: human KCNK9 inhibitor confirmation; HEK293 KCNK9 cells, FluxOR thallium flux fluorescence; shares compounds with KCNK9 block; AID 492992; inhibition, % at 10 µM; 4,900 compounds, 43% hits;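 active = thallium signal inhibited by more than 5 SD of the compound-free buffer control wells, on both duplicate plates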;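 note: 0% = assay buffer control wells without compound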
Kir21 sel: tests whether KCNK9 modulators also affect mouse Kir2.1 | shares compounds with KCNK9 block | Kir2.1 cells, FluxOR thallium flux fluorescence | inhibition, % at 10 µM | 4,900 compounds, 4% hits | AID 492993;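 active = thallium signal drop more than 5 SD beyond the mean of the no-compound control wells, seen in both duplicate plates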;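 note: signal is fluorescence rise after thallium addition divided by baseline fluorescence; plate controls were assay buffer only for no effect and full block by chlorpromazine control for full effect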
KCNK9 uninduced: second check of KCNK9 modulator effects in non-induced HEK293 cells; shares compounds with KCNK9 block; FluxOR thallium flux; inhibition, % at 10 µM; 4,900 compounds, 40% hits; AID 492997;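 active = thallium signal drop beyond 5 SD of the untreated control mean, on both duplicate plates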;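 note: plate controls were buffer only IC0 wells for no effect and SID17386958 at its maximal inhibitory level for full effect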
Starred values were filed as active, the others as inactive; i = inactive; . = no result given. Only some compounds are listed: those with a hit (about 3.1% of all), similar ones and a draw of the others.

SMILES	KCNQ1 inh	hERG protect	KCNK3 inh	KCNQ1 act	KCNK9 block	KCNK9 block conf	Kir21 sel	KCNK9 uninduced
Fc1ccc(C2c3[nH]c4ccccc4c3CCN2Cc2ccoc2)cc1 (configuration not stated)	i	-9	i	i	i	i	i	i
O=S(=O)(c1ccc(F)cc1)N1CC2CCCN2c2ccc(C(F)(F)F)cc21 (configuration not stated)	i	-12	i	i	-13*	30%*	i	42%*
N#C/C(=C/c1ccc(N2CCOCC2)o1)c1ccc(Cl)cc1	i	-23	i	i	-10*	74%*	38%*	80%*
COc1ccc(S(=O)(=O)NCCSCc2ccc(Cl)cc2)cc1NC(C)=O	.	.	i	.	.	.	.	.
CN(C)C(=O)Nc1ccccc1CC[N+](=O)[O-]	i	-2	i	i	i	.	.	.
Cc1ccc(OCC(=O)Nc2ccc(NC(=O)c3ccccc3)c(C)c2)cc1	i	-7	i	i	i	.	.	.
O=C1[C@@H]2[C@@H]3C[C@@H]([C@H]4ON=C(c5ccc(Cl)cc5Cl)[C@@H]34)[C@@H]2C(=O)N1C1CCCCC1	i	-8	i	i	i	i	i	i
C/C(=N\NC(N)=S)c1ccccc1	i	-7	i	i	i	.	.	.
C=CCNCC(=O)Nc1ccccc1SCC(=O)Nc1ccsc1C(=O)OC	i	-9	i	i	i	.	.	.
CC[C@]12c3[nH]c4ccc(OC)cc4c3CCN1C(=O)C(CC(=O)NC(C)(C)C)C[C@@H]2C(=O)N1CCN(C(=O)c2ccco2)CC1 (some centres not stated)	.	.	i	.	.	.	.	.
OC(COCc1ccco1)CN1CCN(C(c2ccccc2)c2ccccc2)CC1 (configuration not stated)	i	-13	i	i	i	.	.	.
CC(=O)OCC1=C(C(=O)O)N2C(=O)C(NC(=O)c3ccc(F)cc3)C2SC1 (configuration not stated)	i	-4	i	i	i	.	.	.
CC(=O)Nc1ccc(NC(=O)c2cccc(C(=O)OC(C)C)n2)cc1	i	-9	i	i	i	.	.	.
NC(=O)CC(NC(=O)c1ccc(Br)cc1)c1ccc(N2CCC(Cc3ccccc3)CC2)c([N+](=O)[O-])c1 (configuration not stated)	i	-9	i	i	-9.5*	55%*	i	32%*
Cc1ccc(-n2ncc3c2CCCC3NC(=O)CSc2ccccn2)cc1C (configuration not stated)	i	-15	i	i	i	i	i	i
CCCCCCCn1c2c(c(=N)c3ccccc31)CCC2	i	-31	-11*	i	-10*	47%*	77%*	i
O=C(COC(=O)c1cccc(Br)c1)NCc1ccco1	.	.	i	.	.	.	.	.
CCCNC(=O)c1nnsc1S(=O)c1ccc(Cl)cc1 (configuration not stated)	i	-13	i	i	i	.	.	.
O=[N+]([O-])c1cc(/C=N/O)ccc1Oc1cccc(Cl)c1	i	-14	i	i	-10*	41%*	i	25%*
C=CCn1nnnc1SCC(=O)Nc1cccc(C(F)(F)F)c1	i	-2	i	i	i	.	.	.
COc1cccc(Nc2nc(N)nc(-c3oc4ccccc4c3C)n2)c1	i	-9	i	i	-10*	38%*	i	i
CC(=O)c1ccc(N2CCN(S(=O)(=O)c3csc(C(N)=O)c3)CC2)cc1	i	-5	i	i	i	.	.	.
CCCn1c(NC(=O)c2ccc(Cl)c(S(=O)(=O)N3CCCC3)c2)nc2ccccc21	i	-11	i	i	-8.9*	40%*	i	i
C=C1CCN([C@H](C(=O)OCc2cccc(C)c2)C(C)C)S(=O)(=O)c2ccccc21	i	-12	i	i	-9*	46%*	i	i
O=C(Nc1ccc2c(c1)N(S(=O)(=O)c1cccs1)CCC2)c1c(F)cccc1Cl	i	-13	i	i	-11*	i	i	36%*
SMILES	KCNQ1 inh	hERG protect	KCNK3 inh	KCNQ1 act	KCNK9 block	KCNK9 block conf	Kir21 sel	KCNK9 uninduced
Cc1sc(NC(=O)c2ccccc2)c(C(=O)c2ccccc2)c1C	i	-10	i	i	i	i	i	i
Cc1ccc(NC(=O)COc2ccc(N(C)C(=O)C(C)(C)C)cc2)cc1S(=O)(=O)N1CCCCC1	.	.	i	.	.	.	.	.
O=C(/C=C/c1ccco1)Nc1cccc(S(=O)(=O)N2CCOCC2)c1	i	-4	i	i	i	.	.	.
O=C(CSc1ccccn1)Nc1ccc2[nH]c(=O)[nH]c2c1	.	.	i	.	.	.	.	.
COC(=O)c1ccc(C(=O)OC)c(NC(=O)CN(C)Cc2ccccc2)c1	i	-20	i	i	-11*	71%*	i	36%*
COc1ccc(OC)c(-c2csc(NC(=O)c3ccccc3F)n2)c1	i	-5	i	i	i	.	.	.
O=C(CSCc1ccccc1)NCCc1ccc(F)cc1	i	-6	i	i	i	.	.	.
CCC1=NN(C(=O)COc2ccccc2)C(O)(c2ccncc2)C1 (configuration not stated)	i	-1	i	i	i	.	.	.
CCOc1ccccc1OCCOc1ccccc1CC	i	-8	i	i	i	i	i	i
O=c1c2ccccc2nc(SCc2cccc(F)c2)n1Cc1ccco1	i	-14	i	i	-16*	55%*	i	54%*
c1ccc(C(c2ccccc2)N2CCN(Cc3nnnn3C3CCCC3)CC2)cc1	i	-11	i	i	-9*	41%*	i	i
CN(C)CCCN(C(=O)c1ccc2c(c1)OCCO2)c1nc2cc3c(cc2s1)OCO3	i	-8	i	i	i	.	.	.
CC(=O)NNC(=O)c1sc(=S)n2c1[nH]c(=O)c1sccc12	i	-10	i	i	i	.	.	.
